Tests used:
[1] = Concentration required to reduce cell survival to 10% of controls using V-79 cells in the clonogenic assay, in aerobic conditions; format: functional; details: Cricetulus griseus, V79
Outline: (§1)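 V-79 cells (500 000 per bottle) grown 20 h in MEM with 10% FBS. Hypoxic set gassed 2 h at 37 °C with humidified 95% N2/5% CO2. Drug in ethanol/water or DMF injected through septa. Exposure 3 h under air or hypoxia. Cells trypsinised, counted by trypan blue, 500 plated in triplicate for 6–8 days. Colonies stained with crystal violet, survival relative to solvent control.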

[2] = Concentration required to reduce cell survival to 10% of controls using V-79 cells in the clonogenic assay, in anaerobic conditions (hypoxic conditions); format: functional; details: Cricetulus griseus, V79; outline: as §1
[3] = Hypoxic selectivity expressed as the ratio of IC50 values in air and nitrogen; format: functional
[4] = species: Rattus norvegicus; experiment: Bioreduction experiment was conducted by incubation of the sulfoxides with rat liver S-9 fractions in aerobic conditions (N2, menadione); format: functional
Outline: (§2)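 Rat liver S-9 fraction incubated with sulfoxide at 37 °C for 30 min with shaking. Aerobic vials were left open to air. Anaerobic vials were purged with N2 for 10 min before the compound was injected. Cofactor was NADPH, benzaldehyde, 2-hydroxypyrimidine or acetaldehyde, or none. Controls were boiled S-9 and S-9 without cofactors. For menadione, S-9 was preincubated aerobically with 1 equiv for 30 min, then benzaldehyde was added. Sulfide or sulfone was measured by HPLC or TLC densitometry.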

[5] = species: Rattus norvegicus; experiment: Bioreduction experiment was conducted by incubation of the sulfoxides with rat liver S-9 fractions in aerobic conditions (air, benzaldehyde); format: functional; outline: as §2
[6] = species: Rattus norvegicus; experiment: Bioreduction experiment was conducted by incubation of the sulfoxides with rat liver S-9 fractions in aerobic conditions (air, NADPH); format: functional; outline: as §2
[7] = species: Rattus norvegicus; experiment: Bioreduction experiment was conducted by incubation of the sulfoxides with rat liver S-9 fractions in aerobic conditions (air, without cofactors); format: functional; outline: as §2
[8] = species: Rattus norvegicus; experiment: Bioreduction experiment was conducted by incubation of the sulfoxides with rat liver S-9 fractions in anaerobic conditions (N2, benzaldehyde); format: functional; parameters: concentration or dose not given beside the values; outline: as §2
[9] = species: Rattus norvegicus; experiment: Bioreduction experiment was conducted by incubation of the sulfoxides with rat liver S-9 fractions in anaerobic conditions (N2, without cofactors); format: functional; parameters: concentration or dose not given beside the values; outline: as §2
[10] = species: Rattus norvegicus; experiment: Bioreduction experiment was conducted by incubation of the sulfoxides with rat liver S-9 fractions in aerobic conditions (air, control); format: functional; outline: as §2
[11] = species: Rattus norvegicus; experiment: Bioreduction experiment was conducted by incubation of the sulfoxides with rat liver S-9 fractions in aerobic conditions (N2, acetaldehyde); format: functional; outline: as §2
[12] = species: Rattus norvegicus; experiment: Bioreduction experiment was conducted by incubation of the sulfoxides with rat liver S-9 fractions in aerobic conditions (N2, NADPH); format: functional; outline: as §2
[13] = species: Rattus norvegicus; experiment: Bioreduction experiment was conducted by incubation of the sulfoxides with rat liver S-9 fractions in anaerobic conditions N2); format: functional; outline: as §2
[14] = species: Rattus norvegicus; experiment: Bioreduction experiment was conducted by incubation of the sulfoxides with rat liver S-9 fractions in aerobic conditions (N2, 2-hydroxypyrimidine); format: functional; outline: as §2
[15] = species: Rattus norvegicus; experiment: Reduction potential (SCE) determined by differential pulse polarography of the sulfoxides […]; format: functional
[16] = Relative cytotoxicity is expressed as the ratio of the IC50 values of the corresponding sulfide to sulfoxide or to sulfone; format: functional, Cricetulus griseus
Outline: (§3)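 V-79 cells (about 7 × 10³ per 100 μL) preincubated 24 h, then exposed to drug for 3 h under oxic conditions. Washed 5× with HBSS and grown 48 h more. Fixed with TCA and stained with SRB. Bound dye dissolved in 10 mM Tris, spotted on TLC and read by video densitometry. IC50 is the mean of triplicates in one experiment. Ratio is IC50 of sulfide over sulfoxide or sulfone.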

[17] = Concentration of drug required to reduce V-79 cell survival to 50% of controls in a SRB assay; format: functional, cell-based; details: Cricetulus griseus, V79; outline: as §3
[18] = species: Rattus norvegicus; experiment: Bioreduction experiment was conducted by incubation of the sulfoxides with rat liver S-9 fractions in anaerobic conditions (N2); format: functional; outline: as §2
[19] = species: Rattus norvegicus; experiment: Bioreduction experiment was conducted by incubation of the sulfoxides with rat liver S-9 fractions in anaerobic conditions (N2 2-hydroxypyrimidine); format: functional; outline: as §2
[20] = species: Rattus norvegicus; experiment: Bioreduction experiment was conducted by incubation of the sulfoxides with rat liver S-9 fractions in anaerobic conditions(N2, without cofactors); format: functional; outline: as §2
[21] = species: Rattus norvegicus; experiment: Bioreduction experiment was conducted by incubation of the sulfoxides with rat liver S-9 fractions in anaerobic conditions(N2, benzaldehyde); format: functional; outline: as §2
[22] = species: Rattus norvegicus; experiment: Bioreduction experiment was conducted by incubation of the sulfoxides with rat liver S-9 fractions in anaerobic conditions(N2, menadione); format: functional; outline: as §2
[23] = species: Rattus norvegicus; experiment: Bioreduction experiment was conducted by incubation of the sulfoxides with rat liver S-9 fractions in aerobic conditions(air, NADPH); format: functional; outline: as §2
[24] = species: Rattus norvegicus; experiment: Bioreduction experiment was conducted by incubation of the sulfoxides with rat liver S-9 fractions in aerobic conditions(air without cofactors); format: functional; outline: as §2
[25] = species: Rattus norvegicus; experiment: Bioreduction experiment was conducted by incubation of the sulfoxides with rat liver S-9 fractions in aerobic conditions(air, benzaldehyde); format: functional; outline: as §2
[26] = species: Rattus norvegicus; experiment: Bioreduction experiment was conducted by incubation of the sulfoxides with rat liver S-9 fractions in aerobic conditions(air ); format: functional; outline: as §2
[27] = species: Rattus norvegicus; experiment: Bioreduction experiment was conducted by incubation of the sulfoxides with rat liver S-9 fractions in aerobic conditions(N2, menadione); format: functional; outline: as §2
[28] = species: Rattus norvegicus; experiment: Bioreduction experiment was conducted by incubation of the sulfoxides with rat liver S-9 fractions in aerobic conditions(air, control); format: functional; outline: as §2
[29] = species: Rattus norvegicus; experiment: Bioreduction experiment was conducted by incubation of the sulfoxides with rat liver S-9 fractions in aerobic conditions(N2, NADPH); format: functional; outline: as §2
[30] = species: Rattus norvegicus; experiment: Bioreduction experiment was conducted by incubation of the sulfoxides with rat liver S-9 fractions in aerobic conditions(air, without cofactors); format: functional; outline: as §2
[31] = Hypoxia-selective cytotoxicity required to reduce cell survival to 10% of controls using V-79 cells in the clonogenic assay, with N2; format: functional; details: Cricetulus griseus, V79; outline: as §1
[32] = Hypoxia-selective cytotoxicity required to reduce cell survival to 10% of controls using V-79 cells in the clonogenic assay, with air; format: functional; details: Cricetulus griseus, V79; outline: as §1
[33] = species: Rattus norvegicus; experiment: Bioreduction experiment was conducted by incubation of the sulfoxides with rat liver S-9 fractions in aerobic conditions(N2, 2-hydroxypyrimidine); format: functional; outline: as §2
[34] = species: Rattus norvegicus; experiment: Bioreduction experiment was conducted by incubation of the sulfoxides with rat liver S-9 fractions in aerobic conditions(N2, acetaldehyde); format: functional; outline: as §2

| SMILES | IC90 [1] [mM] | IC90 [2] [µM] | Selectivity [3] | Bioreduction [8] [%] | Bioreduction [9] [%] | Bioreduction [13] [%] | E [15] | Cytotoxicity [16] | IC50 [17] [µM] | Bioreduction [18] [%] | Bioreduction [20] [%] | further results |
| --- | --- | --- | --- | --- | --- | --- | --- | --- | --- | --- | --- | --- |
| [O-][S+](c1ccc(NCCCl)cc1)c1ccc(NCCCl)cc1 | 1.58 | 2210 | 0.7 | – | – | – | – | – | – | – | – | – |
| [O-][S+](c1ccccc1)c1ccccc1 [(PHENYLSULFINYL)BENZENE] | – | – | – | 18 | 0 | 0 | 2.3 -V | – | – | – | – | Bioreduction [4]: 0%; Bioreduction [5]: 0%; Bioreduction [6]: 11.6 nmol/mg; Bioreduction [7]: 0%; Bioreduction [10]: 0%; Bioreduction [11]: 6%; Bioreduction [12]: 0%; Bioreduction [14]: 17.4% |
| Cl.O=S(=O)(c1ccc(Nc2c3ccccc3nc3ccccc23)cc1)c1ccc(N(CCCl)CCCl)cc1 | – | – | – | – | – | – | – | 0.09 | 22.2 | – | – | – |
| [O-][s+]1c2ccccc2c2cc(N(CCCl)CCCl)ccc21 (stereo not drawn) | 0.21 | 161 | 1.3 | – | – | – | 2.03 -V | – | – | 0 | 0.46 | Bioreduction [19]: 2.02%; Bioreduction [21]: 1.68% |
| Nc1ccc(Sc2ccc(N(CCCl)CCCl)cc2)cc1 | – | – | – | – | – | – | – | 1 | 2.49 | – | – | – |
| [O-][s+]1c2ccccc2c2ccccc21 | – | – | – | 4.4 | 0 | 0 | 1.82 -V | – | – | – | – | – |
| [O-][S+](c1ccc(N(CCCl)CCCl)cc1)c1ccc(N(CCCl)CCCl)cc1 | 3.09 | 184 | 17 | – | – | – | 2.63 -V | – | – | 0 | 0 | Bioreduction [22]: 0%; Bioreduction [23]: 0%; Bioreduction [24]: 0%; Bioreduction [25]: 0%; Bioreduction [26]: 0% |
| C[S+]([O-])c1ccccc1 (stereo not drawn) [METHYLPHENYLSULFOXIDE] | – | – | – | 10.2 | 0 | 0 | 2.4 -V | – | – | – | – | – |
| Cl.[O-][S+](c1ccc(Nc2c3ccccc3nc3ccccc23)cc1)c1ccc(N(CCCl)CCCl)cc1 (stereo not drawn) | – | – | 27 | – | – | – | 2.63 -V | 0.07 | 26.2 | 0 | 1.29 | Bioreduction [27]: 1.07%; Bioreduction [28]: 0%; Bioreduction [23]: 0%; Bioreduction [29]: 1.37%; Bioreduction [30]: 0%; Bioreduction [25]: 0%; IC90 [31]: 180 µM; IC90 [32]: 4.95 mM; Bioreduction [33]: 1.34%; Bioreduction [34]: 1.79%; Bioreduction [21]: 2.28% |

— ChEMBL document CHEMBL1133503 (J Med Chem, 2000)
